Measurements from ChEMBL document CHEMBL5252671, “Design, synthesis and evaluation of the anti-breast cancer activity of 1,3-oxazolo[4,5-d]pyrimidine and 1,3-oxazolo[5,4-d]pyrimidine derivatives” (2023).
Active and inactive are the calls of the source. No cut-off for these calls is given here.

Columns and labels:
Format in all cases: functional
[1] = system: MDA-MB-231; test: Antiproliferative activity against human wild type MDA-MB-231 cells assessed as inhibition of cell growth at 3 uM measured at 96 hrs by trypan blue staining based MTT assay
Procedure, shortened: (§1)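 MDA cell lines were treated with 5-iodotubercidin (1 μM or 3 μM) or with test compound (10 μM or 30 μM). Drugs were dissolved in 0.225% DMSO, which also served as vehicle control. Proliferation was measured by Trypan Blue cell counting every 24 h for several consecutive days after seeding. MTT viability compared wild-type and mutant cells.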

[2] = system: MDA-MB-231; test: Antiproliferative activity against human MDA-MB-231 cells assessed as inhibition of cell growth at 1 X 10^-5 M measured for 48 hrs by sulforhodamine B assay relative to control; conditions: MDA-MB-231, 48 h, dose 1 10^-5M
Procedure, shortened: (§2)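 NCI one-dose screen. Cells were seeded at 5000-40000/well in RPMI 1640 with 5% FBS and 2 mM L-glutamine and preincubated 24 h at 37 °C in 5% CO2. Compound was added at 10⁻⁵ M for 48 h. Cells were then fixed with 10% TCA, stained with sulforhodamine B, washed with 1% acetic acid, solubilized in 10 mM Tris and read as OD at 510 nm.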

[3] = system: MCF7; test: Antiproliferative activity against human MCF7 cells assessed as inhibition of cell growth at 1 X 10^-5 M measured for 48 hrs by sulforhodamine B assay relative to control; conditions: MCF7, 48 h, dose 1 10^-5M; procedure, shortened: as §2
[4] = system: BT-549; test: Anticancer activity against human BT-549 cells measured at 48 hrs
Procedure, shortened: (§3)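 NCI DTP five-dose screen on the breast subpanel: compound at 0.01, 0.1, 1, 10 and 100 μM for 48 h. Cell density read by sulforhodamine B (protein content). GI50, TGI and LC50 were derived from the T, T0 and C optical densities using the NCI formulas.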

[5] = system: MDA-MB-231; test: Anticancer activity against human MDA-MB-231 cells measured at 48 hrs; procedure, shortened: as §3
[6] = system: MDA-MB-231; test: Antiproliferative activity against human wild type MDA-MB-231 cells assessed as inhibition of cell growth at 10 to 30 uM measured for 24 hrs in presence of 5-Iodotubercidin by trypan blue staining based MTT assay; conditions: dose 10-30 µM; procedure, shortened: as §1
[7] = system: T47D; test: Anticancer activity against human T47D cells measured at 48 hrs; conditions: for CC50: read-out: LC50 (the source's name); procedure, shortened: as §3
[8] = system: BT-549; test: Antiproliferative activity against human BT-549 cells assessed as inhibition of cell growth at 1 X 10^-5 M measured for 48 hrs by sulforhodamine B assay relative to control; conditions: BT-549, 48 h, dose 1 10^-5M; procedure, shortened: as §2
[9] = system: T47D; test: Antiproliferative activity against human T47D cells assessed as inhibition of cell growth at 1 X 10^-5 M measured for 48 hrs by sulforhodamine B assay relative to control; conditions: dose 1 10^-5M; procedure, shortened: as §2
[10] = system: MDA-MB-468; test: Anticancer activity against human MDA-MB-468 cells measured at 48 hrs; procedure, shortened: as §3
[11] = system: MDA-MB-468; test: Antiproliferative activity against human MDA-MB-468 cells assessed as inhibition of cell growth at 1 X 10^-5 M measured for 48 hrs by sulforhodamine B assay relative to control; conditions: MDA-MB-468, 48 h, dose 1 10^-5M; procedure, shortened: as §2
[12] = system: MDA-MB-231; test: Antiproliferative activity against human ADK-L knockdown MDA-MB-231 cells assessed as inhibition of cell growth at 1 to 3 uM measured at 24 hrs in presence of 5-iodotubercidin by trypan blue staining based MTT assay; conditions: dose 1-3 µM; procedure, shortened: as §1
[13] = system: MDA-MB-231; test: Antiproliferative activity against human wild type MDA-MB-231 cells assessed as inhibition of cell growth at 3 uM measured at 24 hrs by trypan blue staining based MTT assay; procedure, shortened: as §1
[14] = system: Hs-578T; test: Antiproliferative activity against human Hs-578T cells assessed as inhibition of cell growth at 1 X 10^-5 M measured for 48 hrs by sulforhodamine B assay relative to control; conditions: dose 1 10^-5M; procedure, shortened: as §2
[15] = system: MDA-MB-231; test: Antiproliferative activity against human wild type MDA-MB-231 cells assessed as inhibition of cell growth at 3 uM measured at 24 hrs in presence of 5-Iodotubercidin by trypan blue staining based MTT assay; procedure, shortened: as §1
[16] = system: Hs-578T; test: Anticancer activity against human Hs-578T cells measured at 48 hrs; procedure, shortened: as §3
[17] = system: MDA-MB-231; test: Antiproliferative activity against human wild type MDA-MB-231 cells assessed as inhibition of cell growth at 10 uM measured at 24 to 96 hrs by trypan blue staining based MTT assay; conditions: time 24-96 hrs; procedure, shortened: as §1
[18] = system: MDA-MB-231; test: Antiproliferative activity against human wild type MDA-MB-231 cells assessed as inhibition of cell growth at 10 to 30 uM measured for 24 hrs by trypan blue staining based MTT assay; conditions: dose 10-30 µM; procedure, shortened: as §1
[19] = system: MCF7; test: Anticancer activity against human MCF7 cells measured at 48 hrs; procedure, shortened: as §3
[20] = system: MDA-MB-231; test: Antiproliferative activity against human ADK-L knockdown MDA-MB-231 cells assessed as inhibition of cell growth at 1 to 3 uM measured at 24 hrs by trypan blue staining based MTT assay; conditions: dose 1-3 µM; procedure, shortened: as §1
[21] = system: MDA-MB-231; test: Antiproliferative activity against human wild type MDA-MB-231 cells assessed as inhibition of cell growth at 3 uM measured at 48 hrs by trypan blue staining based MTT assay; procedure, shortened: as §1

Row | Compound | inhibition at 10 µM [2] [%] | inhibition at 10 µM [3] [%] | GI50 [4] [µM] | TGI [4] [µM] | GI50 [5] [µM] | LC50 (concentration killing 50% of starting cells) [5] [µM] | TGI [5] [µM] | GI50 [7] [µM] | TGI [7] [µM] | inhibition at 10 µM [8] [%] | inhibition at 10 µM [9] [%] | GI50 [10] [µM] | TGI [10] [µM] | inhibition at 10 µM [11] [%] | inhibition at 10 µM [14] [%] | GI50 [16] [µM] | LC50 (50% lethal concentration) [16] [µM] | TGI [16] [µM] | GI50 [19] [µM] | LC50 (concentration giving 50% net cell kill) [19] [µM] | other results
1 | c1ccc(-c2nc(N3CCNCC3)c3oc(-c4ccccc4)nc3n2)cc1 | 187 | 162 | 1.77 | 3.41 | 1.76 | 6.1 | 3.28 | 2.1 | 4.95 | 106 | 142 | 1.73 | 3.42 | 174 | 161 | 1.88 | 8.8 | 4.07 | 1.48 | 7.4 | Activity [1]: inactive; Activity [6]: Active; CC50 [7]: > 100 µM; Activity [12]: Active; Activity [13]: Active; Activity [15]: Active; Activity [17]: Active; Activity [18]: Active; TGI [19]: 3.31 µM
2 | Cc1ccc(-c2nc3nc(-c4ccc(Cl)cc4)nc(N4CCCNCC4)c3o2)cc1 | 176 | 179 | 1.9 | 3.61 | 1.87 | 6.21 | 3.37 | 1.94 | 4.14 | 1 | 136 | 1.78 | 3.42 | 154 | 151 | 1.93 | 9.02 | 4.17 | 1.7 | 6.75 | LC50 (concentration giving 50% net cell kill) [4]: 6.86 µM; CC50 [7]: 8.84 µM; LC50 (concentration giving 50% net cell kill) [10]: 6.59 µM; TGI [19]: 3.39 µM
3 | Nc1ncnc2c1c(I)cn2[C@@H]1O[C@H](CO)[C@@H](O)[C@H]1O | – | – | – | – | – | – | – | – | – | – | – | – | – | – | – | – | – | – | – | – | Activity [20]: Active; Activity [21]: Active
4 | Cc1ccc(-c2nc3nc(-c4ccc(F)cc4)nc(N4CCCNCC4)c3o2)cc1 | 185 | 172 | 1.66 | 3.37 | 1.63 | 5.91 | 3.11 | 1.85 | 3.94 | 177 | 164 | 1.58 | 3.18 | 176 | 176 | 1.78 | 7.63 | 3.69 | 1.23 | 7.14 | LC50 (concentration giving 50% net cell kill) [4]: 6.85 µM; LC50 (concentration giving 50% net cell kill) [10]: 6.41 µM; TGI [19]: 2.96 µM
